Tests used:
[1] = Selectivity index, ratio of IC50 for mouse L929 cells to IC50 for human HCT116 cells after 72 hrs by MTT assay; format: toxicity; details: L929 cells versus HCT116 cells, read-out: Ratio IC50
Summary of the method: (§1)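 Both cell types were kept in medium with 10% FBS, 2 mM L-glutamine and penicillin/streptomycin at 37 °C, 5% CO2. Seeding was 0.7 × 10^5 cells per well for HCT-116, 0.1 × 10^6 for the other lines. Cells got compound in DMSO (0.1% final) for 72 h, then 0.5 mg/mL MTT for 3 h, with formazan read at 550 nm. IC50 came from nonlinear regression over three independent experiments in triplicate. SI is the L929 IC50 divided by the cancer-line IC50.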

K562 = assay: Cytotoxicity against human K562 cells assessed as reduction in cell viability after 72 hrs by MTT assay; format: functional, cell-based; details: K562, 72 h
Summary of the method: (§2)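 Cells were grown in medium with 10% FBS, 2 mM L-glutamine, penicillin and streptomycin at 37 °C, 5% CO2. Seeding per well was 0.1 × 10^6 for leukaemia, PC3, L929 and NCI-H460, and 0.7 × 10^5 for HCT-116. Compounds in DMSO (0.1% final) were applied for 72 h. MTT (0.5 mg/mL) was added for 3 h, formazan dissolved in DMSO, and absorbance read at 550 nm. IC50 by nonlinear regression; three independent experiments in triplicate.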

L929 = assay: Cytotoxicity against mouse L929 cells assessed as reduction in cell viability after 72 hrs by MTT assay; format: cell-based; details: L929, 72 h; summary of the method: as §2
[2] = Selectivity index, ratio of IC50 for mouse L929 cells to IC50 for human Lucena1 cells after 72 hrs by MTT assay
Summary of the method: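 Selectivity index is the ratio of IC50 in murine L929 fibroblasts to IC50 in Lucena 1 cells, each measured by 72 h MTT assay (absorbance 550 nm). IC50 values came from nonlinear regression of three independent experiments in triplicate.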

[3] = Cytotoxicity against human Lucena1 cells assessed as reduction in cell viability after 72 hrs by MTT assay; format: functional, cell-based; details: Lucena 1, 72 h; summary of the method: as §2
[4] = Selectivity index, ratio of IC50 for mouse L929 cells to IC50 for human HL-60cells after 72 hrs by MTT assay; format: toxicity; details: L929 cells versus HL-60 cells, read-out: Ratio IC50; summary of the method: as §1
NCI-H460 = assay: Cytotoxicity against human NCI-H460 cells assessed as reduction in cell viability after 72 hrs by MTT assay; format: functional, cell-based; details: NCI-H460, 72 h
Summary of the method: (§3)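 Cells were grown in medium with 10% FBS, 2 mM L-glutamine, penicillin and streptomycin at 37 °C, 5% CO2. Compounds in DMSO (0.1% final) were applied for 72 h. MTT (0.5 mg/mL) was added for 3 h, formazan dissolved in DMSO, and absorbance read at 550 nm. IC50 by nonlinear regression; three independent experiments in triplicate.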

HCT-116 = assay: Cytotoxicity against human HCT-116 cells assessed as reduction in cell viability after 72 hrs by MTT assay; format: functional, cell-based; details: HCT-116, 72 h; summary of the method: as §2
[5] = Selectivity index, ratio of IC50 for mouse L929 cells to IC50 for human K-562 cells after 72 hrs by MTT assay; format: toxicity; details: L929 cells versus K-562 cells, read-out: Ratio IC50; summary of the method: as §1
[6] = Selectivity index, ratio of IC50 for mouse L929 cells to IC50 for human PC3 cells after 72 hrs by MTT assay; format: toxicity; details: L929 cells versus PC3 cells, read-out: Ratio IC50; summary of the method: as §1
PC-3 = assay: Cytotoxicity against human PC-3 cells assessed as reduction in cell viability after 72 hrs by MTT assay; format: functional, cell-based; details: PC-3, 72 h; summary of the method: as §2
Trypanosoma cruzi = assay: Antitrypanosomal activity against Trypanosoma cruzi Y strain bloodstream trypomastigotes assessed as lysis of parasite in presence of 5 % mouse blood incubated for 24 hrs by Neubauer chamber method; format: functional, organism-based
Summary of the method: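 Y strain bloodstream trypomastigotes came from infected albino mice at peak parasitaemia, purified by differential centrifugation, in RPMI at 10^7 cells/mL with 10% mouse blood. They were mixed 1:1 with compound at twice the final concentration (5% blood final), 24 h at 4 °C, with DMSO ≤0.4% final. Neubauer chamber counting; IC50 is 50% lysis; at least three independent experiments.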

HL-60 = assay: Cytotoxicity against human HL-60 cells assessed as reduction in cell viability after 72 hrs by MTT assay; format: functional, cell-based; details: HL-60, 72 h; summary of the method: as §3
[7] = Cytotoxicity against albino Swiss mouse peritoneal macrophages assessed as reduction in cell viability incubated for 24 hrs by Presto blue assay; format: tissue-based, Macrophage; details: read-out: LC50
Summary of the method: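 Primary peritoneal macrophages from Albino Swiss mice were seeded at 2.5 × 10^4 cells per well in RPMI-1640 (pH 7.2, 10% FBS, 2 mM glutamine) and grown 24 h at 37 °C. They were then treated 24 h at 37 °C with compound from DMSO stock (final DMSO ≤0.4%).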

[8] = Selectivity index, ratio of IC50 for mouse L929 cells to IC50 for human NCI-H460 cells after 72 hrs by MTT assay; format: toxicity; details: L929 cells versus NCI-H460 cells, read-out: Ratio IC50; summary of the method: as §1
[9] = Selectivity index, ratio of LC50 for cytotoxicity against albino Swiss mouse peritoneal macrophages to IC50 for Antitrypanosomal activity against Trypanosoma cruzi Y strain bloodstream trypomastigotes assessed as lysis of parasite in presence of 5 % mouse blood; format: toxicity
Summary of the method: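 Y-strain bloodstream trypomastigotes came from infected albino mice at peak parasitaemia and were purified by differential centrifugation. They were resuspended at 10^7/mL in RPMI with 10% mouse blood and mixed 1:1 with compound at twice the final concentration (DMSO ≤0.4%). Incubation was 24 h at 4 °C (5% blood per footnote).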

SMILES | selectivity ratio at 72 h [1] | IC50 (K562) [µM] | IC50 (L929) [µM] | Ratio IC50 [2] | IC50 [3] [µM] | selectivity ratio at 72 h [4] | IC50 (NCI-H460) [µM] | IC50 (HCT-116) [µM] | selectivity ratio at 72 h [5] | selectivity ratio at 72 h [6] | IC50 (PC-3) [µM] | IC50 (Trypanosoma cruzi) [µM] | IC50 (HL-60) [µM] | CC50 at 24 h [7] [µM] | selectivity ratio at 72 h [8] | selectivity ratio [9]
Cc1ccc(S(=O)(=O)n2cc(COC3=C/C(=N\c4ccc(Cl)cc4)c4ccccc4C3=O)nn2)cc1 | 2 | 9.8 | > 20 | 6.1 | 3.16 | 2.8 | 12.1 | 9.44 | 2 | 1 | > 20 | > 500 | 6.92 | > 100 | 1.6 | –
C#CCOC1=C/C(=N\c2ccc(Br)cc2)c2ccccc2C1=O | 1.2 | > 20 | > 20 | 2.2 | 12.5 | 1.9 | > 20 | > 20 | 1.2 | 1.7 | 15.9 | – | 14.2 | – | 1.3 | –
CC(=O)c1ccc(/N=C2\C=C(OCc3cn(S(=O)(=O)c4ccc(C)cc4)nn3)C(=O)c3ccccc32)cc1 | 1.7 | 5.52 | 10.8 | 1.7 | 6.46 | 2 | 15.8 | 6.27 | 1.9 | 2.7 | 3.91 | > 500 | 5.3 | 40.6 | 0.7 | > 12.3
C#CCOC1=C/C(=N\c2ccc(C(C)=O)cc2)c2ccccc2C1=O | 1 | > 20 | > 20 | 1.9 | 16.2 | 1.1 | > 20 | > 20 | 1 | 24 | 12.5 | – | > 20 | – | 1 | –
C#CCOC1=C/C(=N\c2ccc(F)cc2)c2ccccc2C1=O | 1.8 | 13.5 | > 20 | 1.9 | 17 | 3.6 | 17 | 18.7 | 2.4 | 1 | > 20 | – | 9.2 | – | 1.9 | –
Cc1ccc(S(=O)(=O)n2cc(COC3=C/C(=N\c4ccc(I)cc4)c4ccccc4C3=O)nn2)cc1 | 1 | 10.8 | > 16.4 | 5.6 | 2.9 | 2.6 | > 16.4 | > 16.4 | 1.5 | 1 | > 16.4 | > 500 | 6.31 | > 100 | 1 | –
COc1cccc2c1C(=O)c1c(O)c3c(c(O)c1C2=O)C[C@@](O)(C(=O)CO)C[C@@H]3O[C@H]1C[C@H](N)[C@H](O)[C@H](C)O1 [DOXORUBICIN] | – | 0.49 | – | – | 0.18 | – | – | – | – | – | – | – | – | – | – | –
C#CCOC1=C/C(=N\c2ccc(OC)cc2)c2ccccc2C1=O | 2.9 | > 20 | > 20 | 2.8 | 11.4 | 4.4 | 9.45 | 10.7 | 1 | 3.6 | 8.82 | – | 7.18 | – | 3.3 | –
C#CCOC1=C/C(=N\c2ccc(C)cc2)c2ccccc2C1=O | 1.6 | > 20 | > 20 | 2.4 | 14.1 | 2.8 | 16.9 | > 20 | 1.5 | 1.8 | 18.4 | – | 12 | – | 2 | –
C#CCOC1=C/C(=N\c2ccc(I)cc2)c2ccccc2C1=O | 1.5 | 17 | > 20 | 1.6 | 15.1 | 2 | > 20 | 16.5 | 1.4 | 1 | > 20 | – | 11.9 | – | 1 | –
C#CCOC1=C/C(=N\c2ccccc2)c2ccccc2C1=O | 1.2 | > 20 | > 20 | 1.5 | > 20 | 2 | > 20 | > 20 | 1 | 2.5 | 14.1 | – | 17.4 | – | 1.6 | –
